ChEMBL document CHEMBL5252676, “Dimeric polyphenols to pave the way for new antimalarial drugs” (RSC Med Chem, 2023)
In brackets after ≈: the same amount, converted by molar mass. Several values for one entry are separate records, joined by “and”; a condition that tells them apart may be missing. Equal values may be shown once. Activity calls are given as the source filed them. The calls are words filed in the database; no cut-off is given here.

Experiments:
[1] = Selectivity index, ratio of IC50 for cytotoxicity against HUVEC cells to IC50 for antiplasmodial activity against chloroquine-sensitive Plasmodium falciparum 3D7; assay type: toxicity, cell-based; conditions: human, read-out: Ratio IC50
[2] = Cytotoxicity against HUVEC cells assessed as inhibition of cell growth incubated for 48 hrs by fluorescence based assay; assay type: toxicity; conditions: human
Method in brief: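 HUVEC in EGM-2, at most 10 passages, seeded at 2.5 × 10⁴ cells/well and grown 24 h at 37 °C. Six 2-fold concentrations in triplicate (DMSO max 0.5%) for 48 h. PrestoBlue for 2–3 h, fluorescence 560–590 nm, growth compared with untreated cells. n = 3 separate tests.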

[3] = Hemolytic activity in RBC (unknown origin) assessed as hemolysis at 100 ug/ml incubated for 1 hrs by absorbance based microplate reader analysis relative to control; assay type: toxicity, cell-based, Erythrocyte; conditions: red blood cells, at 100 µg/mL, read-out: Activity
Method in brief: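 Human A⁺/O⁺ RBC, 10% v/v in PBS, exposed to compound at 100 μg mL⁻¹ final (DMSO < 1%), in duplicate, stirred 1 h at RT. Centrifuged, supernatant OD₅₅₀ read. % lysis = (sample − PBS)/(1% Triton X-100 − PBS) × 100.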

[4] = system: Plasmodium falciparum; test: Antiplasmodial activity against chloroquine-sensitive Plasmodium falciparum 3D7 assessed as intraerythrocytic growth inhibition; assay type: functional, organism-based
Method in brief: (§1)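 Asexual intraerythrocytic P. falciparum cultured at 37 °C in RPMI with glucose, hypoxanthine, gentamycin and 10% pooled human A+/O+ serum. DMSO stocks of 5–10 mg mL⁻¹ diluted in RPMI, final DMSO at most 1%. Eight two-fold dilutions tested in three consecutive assays. Growth read as Plasmodium lactate dehydrogenase activity at 650 nm against parasitized RBC (100%) and free RBC (0%). IC50 in triplicate; artemisinin and quinine as controls.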

[5] = system: Plasmodium falciparum; test: Antiplasmodial activity against chloroquine-resistant Plasmodium falciparum FcB1 assessed as intraerythrocytic growth inhibition; assay type: functional, organism-based; method in brief: as §1
[6] = system: Plasmodium falciparum; test: Antiplasmodial activity against multidrug-resistant Plasmodium falciparum W2 assessed as intraerythrocytic growth inhibition; assay type: functional, organism-based; method in brief: as §1
[7] = Aqueous solubility of compound assessed as Cmax incubated for 3 days by UV spectrophotometer based shake-flask method; assay type: physicochemical; conditions: water (aqueous); time 3 day; read-out: Cmax
Method in brief: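 Shake-flask: excess solid stirred overnight in MilliQ water at RT (~25 °C), filtered 0.45 μm, diluted, absorbance read at the λmax from a UV scan. Quantified against a 3-point calibration curve (R² > 0.95). Fresh saturated solutions were made on 3 consecutive days.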

[8] = Cytotoxicity against HUVEC confluent cells assessed as inhibition of cell growth incubated for 48 hrs by fluorescence based assay; assay type: toxicity; conditions: human
Method in brief: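 Confluent HUVEC: plates seeded 3 days before treatment, then exposed to six 2-fold concentrations for 48 h. PrestoBlue fluorescence read-out (560–590 nm), compared with untreated cells.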

[9] = Toxicity in zebrafish embryos assessed as survival at highest concentration measured for 3 days relative to control; design: species or system Danio rerio; conditions: in vivo, time 3 day, read-out: Activity
Method in brief: (§2)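 Zebrafish embryos were synchronized 24 h after collection and kept at 28 °C with chorion intact, 20 per condition in duplicate. They were exposed to 100, 50, 25 or 10 μg mL⁻¹ from 100 mg mL⁻¹ DMSO stocks (final DMSO under 0.1%), with medium renewed daily for 3 days. Aspect, hatching and mortality were followed to 96 hpf against 30 control embryos in water with 0.1% DMSO.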

[10] = Toxicity in zebrafish embryos assessed as reduction in brain size at 10 to 100 ug/ml measured for 3 days; assay type: tissue-based, Danio rerio; conditions: in vivo, 72 h, dose 10-100 µg/ml, time 3 day
[11] = Toxicity in zebrafish embryos assessed as brain misshape at 10 to 100 ug/ml measured for 3 days; assay type: tissue-based, Danio rerio; conditions: in vivo, 72 h, dose 10-100 µg/ml, time 3 day
[12] = Toxicity in zebrafish embryos assessed as modified heart rate at 10 to 100 ug/ml measured for 3 days; design: species or system Danio rerio; conditions: in vivo, 72 h, dose 10-100 µg/ml, time 3 day
[13] = Toxicity in zebrafish embryos assessed as egg hatching at 10 to 100 ug/ml measured for 72 hrs relative to control; assay type: tissue-based, Danio rerio; conditions: in vivo, at 10 to 100 µg/mL, dose 10-100 µg/ml
[14] = Toxicity in zebrafish embryo assessed as developmental defects at 10 to 100 ug/ml measured 24 hrs post fertilization; design: species or system Danio rerio; conditions: in vivo, dose 10-100 µg/ml
[15] = Toxicity in zebrafish embryo assessed as survival at 10 to 100 ug/ml measured 24 hrs post fertilization relative to control; design: species or system Danio rerio; conditions: in vivo, at 10 to 100 µg/mL, dose 10-100 µg/ml, read-out: Activity; method in brief: as §2
[16] = system: Plasmodium falciparum; test: Antiplasmodial activity against Plasmodium falciparum 3D7 assessed as inhibition of parasite reduction by giemsa staining based analysis; assay type: functional, organism-based
Method in brief: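 3D7 cultures were exposed to compound for 48 h. Parasitaemia was then scored by microscopy as a visual check of parasite burden.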

[17] = system: Plasmodium vinckei petteri; test: Antiplasmodial activity against Plasmodium vinckei petteri infected in Swiss mouse model assessed as inhibition of parasite growth at 50 to 100 mg/kg,ip administered for 4 days relative to control; assay type: functional; design: scale not given: the % may be the effect or the level left; conditions: dose 50-100 mg/kg, time 4 day
[18] = system: Plasmodium vinckei petteri; test: Antiplasmodial activity against Plasmodium vinckei petteri infected in Swiss mouse model assessed as inhibition of parasite growth administered intraperitoneally for 4 days; assay type: functional; conditions: 96 h, route ip, time 4 day
[19] = system: Plasmodium berghei; test: Antiplasmodial activity against Plasmodium berghei NK173 infected in Swiss CD-1 mouse model of malaria assessed as reduction in parasitaemia at 50 mg/kg, po measured after 7 days by giemsa staining based microscopic analysis; assay type: functional, organism-based; conditions: time 7.0 day
Method in brief: (§3)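 Peters' 4-day suppressive test: female Swiss CD1 mice (10 weeks, 25 ± 2 g), six per group, infected i.p. with P. berghei NK173-parasitized RBC at D1. Dosing 2–3 h post-infection, then daily for 3 days, in 7% Tween 80/3% EtOH in saline. Giemsa thin tail-blood smears (≥500 erythrocytes) at D4 (2 h post-dose) and D7. Inhibition is taken versus vehicle controls.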

[20] = system: Plasmodium vinckei petteri; test: Antiplasmodial activity against Plasmodium vinckei petteri infected in Swiss mouse model assessed as inhibition of parasite growth administered orally for 4 days; assay type: functional; conditions: 96 h, route po, time 4 day
[21] = Oral bioavailability in human; assay type: ADME, organism-based; conditions: in vivo
[22] = system: Plasmodium falciparum; test: Antiplasmodial activity against Plasmodium falciparum 3D7 assessed as inhibition of parasite reduction by Plasmodium lactate dehydrogenase activity
[23] = system: Plasmodium vinckei petteri; test: Antiplasmodial activity against Plasmodium vinckei petteri infected in Swiss mouse model assessed as reduction in parasitaemia at 50 mg/kg, ip administered for 4 days; design: scale not given: the % may be the effect or the level left; conditions: time 4 day
[24] = Selectivity index, ratio of IC50 for antiplasmodial activity against chloroquine-resistant Plasmodium falciparum FcB1 to IC50 for antiplasmodial activity against chloroquine-sensitive Plasmodium falciparum 3D7; assay type: functional
[25] = Selectivity index, ratio of IC50 for antiplasmodial activity against chloroquine-resistant Plasmodium falciparum FcB1 to IC50 for antiplasmodial activity against multidrug-resistant Plasmodium falciparum W2; assay type: functional
[26] = Toxicity in zebrafish embryos assessed as reduction in egg hatching measured for 72 hrs; design: species or system Danio rerio; conditions: in vivo, dose 10-100 µg/ml
[27] = Toxicity in zebrafish embryo assessed as egg hatching at 100 ug/ml measured for 72 hrs relative to control; assay type: tissue-based, Danio rerio; conditions: in vivo, at 100 µg/mL
[28] = Toxicity in zebrafish embryos assessed as reduction in egg hatching at 10 to 100 ug/ml measured 5 days post fertilization; design: species or system Danio rerio; conditions: in vivo, 120 h, dose 10-100 µg/ml, time 5 day
[29] = Toxicity in mouse at 150 mg/kg, ip administered 2 hrs once for 6 hrs and measured for 24 hrs; assay type: organism-based; conditions: in vivo
Method in brief: (§4)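 Two mice per route (i.p. or p.o.) received 4 increasing doses over 6 h (every 2 h) in Tween 80/EtOH/saline (7/3/90), then were followed for 24 h for health or behavioural problems. Maximal dose is set as 50% of the cumulative dose giving toxicity.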

[30] = Toxicity in mouse at 200 mg/kg, po administered 2 hrs once for 6 hrs and measured for 24 hrs; assay type: organism-based; conditions: in vivo; method in brief: as §4
[31] = system: Plasmodium berghei; test: Antiplasmodial activity against Plasmodium berghei NK173 infected in Swiss CD-1 mouse model of malaria assessed as reduction in parasitaemia at 50 mg/kg, po measured after 4 days by giemsa staining based microscopic analysis relative to control; assay type: functional; design: scale not given: the % may be the effect or the level left; conditions: time 4 day; method in brief: as §3
[32] = system: Plasmodium berghei; test: Antiplasmodial activity against Plasmodium berghei NK173 infected in Swiss CD-1 mouse model of malaria assessed as reduction in parasitaemia at 50 mg/kg, ip measured after 4 days by giemsa staining based microscopic analysis relative to control; assay type: functional; design: scale not given: the % may be the effect or the level left; conditions: time 4 day; method in brief: as §3

Row | Structure (SMILES) | selectivity ratio [1] | IC50 at 48 h [2] [µM] | hemolysis at 1 h, 100 ug/ml [3] [%] | IC50 [4] [µM] | IC50 [5] [µM] | IC50 [6] [µM] | solubility thermodynamic at 72 h [7] [µM] | survival at 72 h [9] [%] | Activity [10] | Activity [11] | Activity [12] | Activity [14] | survival at 24 h [15] [%] | also measured
1 | O=C(OCCCOC(=O)c1cc(O)c(OCc2ccccc2)c(O)c1)c1cc(O)c(OCc2ccccc2)c(O)c1 | 8 | 14 | < 1 | 1.8 | 1.7 | 1.9 | 26 (≈ 14.6 µg/mL) | > 90 | Non-Toxic | Non-Toxic | Non-Toxic | Non-Toxic | > 95 | IC50 at 48 h [8]: 12.1 µM; Activity [13]: 100%
2 | O=C(O)c1cc(O)c(O)c(O)c1 [GALLIC ACID] | > 4 | > 294 | < 1 | 68 |  |  | 70000 (≈ 11900 µg/mL) |  |  |  |  |  |  | IC50 [16]: > 10 µM and 68 µM
3 | O=c1oc2c(O)c(O)cc3c(=O)oc4c(O)c(O)cc1c4c23 [ELLAGIC ACID] | > 59 | > 165 | < 1 | 2.8 | 7.5 | 8.9 | 18 (≈ 5.44 µg/mL) |  |  |  |  |  |  | Activity [17]: 100%; ED50 [18]: < 1 mg/kg; Activity [19]: inactive; ED50 [20]: > 100 mg/kg; bioavailability [21]: 1%; IC50 [22]: 2.8 µM; Activity [23]: 100%
4 | O=C(NCCCNC(=O)c1cc(O)c(O)c(O)c1)c1cc(O)c(O)c(O)c1 | 28 | 130 | < 1 | 9.9 | 26 | 12 | 610 (≈ 231 µg/mL) | > 90 | Non-Toxic | Non-Toxic | Non-Toxic | Non-Toxic | > 95 | Ratio IC50 [24]: 2; Ratio IC50 [25]: 2; Activity [26]: Dose-Dependent Effect; Activity [27]: 20%; Activity [28]: Toxic; Activity [29]: Non-Toxic; Activity [30]: Non-Toxic; Activity [31]: 54%; Activity [32]: 66%
